Laboratory results as given in ChEMBL document CHEMBL1135732, “Synthesis and antitumor activity of several new analogues of penclomedine and its metabolites” (2002).

Columns and labels:
[1] = species on record: Mus musculus; assay: Tumor growth delay in comparison vehicle-treated control, difference in the median time poststaging for tumors of the treated (T) group to double twice in mass compared to the median of the control (C) group ce; format: functional
Method in brief: (§1)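 MX-1 human breast tumor (NCI repository), fragments of 30–40 mg from in vivo passage implanted subcutaneously in the axillary region. Groups of five mice dosed ip for 5 days once tumors reached about 300 mg, with compound as a suspension in aqueous hydroxypropyl cellulose. Tumors were caliper-measured in two dimensions twice weekly and converted to mass. Growth delay T−C was the difference in median time to two doublings versus vehicle controls. Regressions and tumor-free survivors were also recorded. The study ended when controls reached 1 g.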

[2] = species on record: Mus musculus; assay: Number of tumor-free survivors in a group of five mice; format: functional
Method in brief: (§2)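 Human MX-1 breast tumor fragments (30–40 mg) from in vivo passage implanted subcutaneously in the axillary region. Dosing ip as a suspension in aqueous hydroxypropyl cellulose, once daily for 5 days, beginning when tumors reached about 300 mg. Groups of five mice. Tumors caliper-measured in two dimensions twice weekly and converted to mass. Study ended when control tumors reached 1 g.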

[3] = tested on: Mus musculus; assay: In vivo optimal (ip) dosage (<LD10) against subcutaneously implanted human mammary tumor xenograft MX-1 on a five-successive day schedule in Athymic NCr-nu/nu mice; format: functional; method in brief: as §2
[4] = tested on: Mus musculus; assay: In vivo optimal (ip) dosage (<LD10) against subcutaneously implanted human mammary tumor xenograft MX-1 on a five-successive day schedule in Athymic NCr-nu/nu mice; Toxic; format: functional, organism-based; method in brief: as §1

`FC(F)(F)COc1nc(C(Cl)(Cl)Cl)c(Cl)c(OCC(F)(F)F)c1Cl` showed a T-C [1] of 0.4 days, a Tumor-free [2] of 0 survivors/total and an Optimal dosage [3] of 135 mg kg-1 dose-1 day-1.

`CCOc1nc(C(Cl)(Cl)Cl)c(Cl)c(OC)c1Cl` was tested, and the T-C [1] was >38.6 days, the Tumor-free [2] was 2 survivors/total and the Optimal dosage [3] was 200 mg kg-1 dose-1 day-1.

In the case of `CCOc1nc(C(Cl)(Cl)Cl)c(Cl)c(OCC)c1Cl`, the T-C [1] is reported as >41 days, the Tumor-free [2] is reported as 4 survivors/total and the Optimal dosage [3] is reported as 135 mg kg-1 dose-1 day-1.

`Oc1c(Cl)c(Cl)nc(C(Cl)(Cl)Cl)c1Cl` was tested, and the T-C [1] was 2 days, the Tumor-free [2] was 0 survivors/total and the Optimal dosage [3] was 50 mg kg-1 dose-1 day-1.

With `COc1nc(C(Cl)(Cl)Cl)c(Cl)c(OC(C)C)c1Cl` the T-C [1] was >35.2 days, the Tumor-free [2] was 2 survivors/total and the Optimal dosage [3] was 60 mg kg-1 dose-1 day-1.

Compound `CCOc1nc(C(Cl)(Cl)Cl)c(Cl)c(OC(=O)COC)c1Cl` has a T-C [1] of 17.8 days, a Tumor-free [2] of 0 survivors/total and an Optimal dosage [3] of 135 mg kg-1 dose-1 day-1.

`CC(=O)Oc1nc(C(Cl)(Cl)Cl)c(Cl)c(OC(C)=O)c1Cl` gave a T-C [1] of -0.5 days, a Tumor-free [2] of 0 survivors/total and an Optimal dosage [3] of 40 mg kg-1 dose-1 day-1.

For `COc1c(Cl)c(C(Cl)(Cl)Cl)nc(C(Cl)(Cl)Cl)c1Cl`, the T-C [1] was -0.8 days, the Tumor-free [2] was 0 survivors/total and the Optimal dosage [3] was 135 mg kg-1 dose-1 day-1.

In the case of `COc1c(Cl)c(Oc2ccccc2)nc(C(Cl)(Cl)Cl)c1Cl`, the T-C [1] is reported as 2.3 days, the Tumor-free [2] is reported as 0 survivors/total and the Optimal dosage [3] is reported as 135 mg kg-1 dose-1 day-1.

Work on `CCCOc1c(Cl)c(OC)nc(C(Cl)(Cl)Cl)c1Cl` yielded a T-C [1] of 5.4 days, a Tumor-free [2] of 0 survivors/total and an Optimal dosage [3] of 60 mg kg-1 dose-1 day-1.

For `COc1c(Cl)c(OCC(F)(F)F)nc(C(Cl)(Cl)Cl)c1Cl`, the T-C [1] was 1.2 days, the Tumor-free [2] was 0 survivors/total and the Optimal dosage [3] was 90 mg kg-1 dose-1 day-1.

`CC(=O)Oc1c(Cl)c(Cl)nc(C(Cl)(Cl)Cl)c1Cl` was tested, and the Optimal dosage [4] was “Toxic”.

Compound `CCCCOc1nc(C(Cl)(Cl)Cl)c(Cl)c(OCCCC)c1Cl` has a T-C [1] of -0.6 days, a Tumor-free [2] of 0 survivors/total and an Optimal dosage [3] of 135 mg kg-1 dose-1 day-1.

For `CCCCOc1nc(C(Cl)(Cl)Cl)c(Cl)c(OC)c1Cl`, the T-C [1] was -0.8 days, the Tumor-free [2] was 0 survivors/total and the Optimal dosage [3] was 135 mg kg-1 dose-1 day-1.

`CCCCOc1nc(C(Cl)(Cl)Cl)c(Cl)c(O)c1Cl` was tested, and the T-C [1] was -0.9 days, the Tumor-free [2] was 0 survivors/total and the Optimal dosage [3] was 135 mg kg-1 dose-1 day-1.

`CCOc1nc(C(Cl)(Cl)Cl)c(Cl)c(OC(C)=O)c1Cl` was tested, and the T-C [1] was 1.4 days, the Tumor-free [2] was 0 survivors/total and the Optimal dosage [3] was 90 mg kg-1 dose-1 day-1.

`COc1nc(C(Cl)(Cl)Cl)c(Cl)c(Cl)c1Cl` showed a T-C [1] of -1.4 days, a Tumor-free [2] of 0 survivors/total and an Optimal dosage [3] of 135 mg kg-1 dose-1 day-1.

`CCCCOc1c(Cl)c(OC)nc(C(Cl)(Cl)Cl)c1Cl` gave a T-C [1] of 20.5 days, a Tumor-free [2] of 1 survivors/total and an Optimal dosage [3] of 90 mg kg-1 dose-1 day-1.

With `COc1c(Cl)c(Cl)nc(C(Cl)(Cl)Cl)c1Cl` the T-C [1] was 4.3 days, the Tumor-free [2] was 0 survivors/total and the Optimal dosage [3] was 50 mg kg-1 dose-1 day-1.

`Oc1c(Cl)c(OCC(F)(F)F)nc(C(Cl)(Cl)Cl)c1Cl` showed a T-C [1] of -0.2 days, a Tumor-free [2] of 0 survivors/total and an Optimal dosage [3] of 90 mg kg-1 dose-1 day-1.

In the case of `COc1nc(C(Cl)(Cl)Cl)c(Cl)c(OC)c1Cl` [PENCLOMEDINE], the T-C [1] is reported as >49 days, the Tumor-free [2] is reported as 5 survivors/total and the Optimal dosage [3] is reported as 90 mg kg-1 dose-1 day-1.

In the case of `COc1nc(C(Cl)(Cl)Cl)c(Cl)c(OC(C)=O)c1Cl`, the T-C [1] is reported as >41 days, the Tumor-free [2] is reported as 5 survivors/total and the Optimal dosage [3] is reported as 90 mg kg-1 dose-1 day-1.

With `Oc1nc(C(Cl)(Cl)Cl)c(Cl)c(O)c1Cl` the T-C [1] was -0.5 days, the Tumor-free [2] was 0 survivors/total and the Optimal dosage [3] was 40 mg kg-1 dose-1 day-1.

`CCOc1nc(C(Cl)(Cl)Cl)c(Cl)c(O)c1Cl` showed a T-C [1] of 5.2 days, a Tumor-free [2] of 0 survivors/total and an Optimal dosage [3] of 60 mg kg-1 dose-1 day-1.

`COc1nc(C(Cl)(Cl)Cl)c(Cl)c(O)c1Cl` was tested, and the T-C [1] was >37.2 days, the Tumor-free [2] was 3 survivors/total and the Optimal dosage [3] was 90 mg kg-1 dose-1 day-1.

`COc1c(Cl)c(O)nc(C(Cl)(Cl)Cl)c1Cl` gave a T-C [1] of 0.8 days, a Tumor-free [2] of 0 survivors/total and an Optimal dosage [3] of 135 mg kg-1 dose-1 day-1.

With `Clc1c(Oc2ccccc2)nc(C(Cl)(Cl)Cl)c(Cl)c1Oc1ccccc1` the T-C [1] was 0.2 days, the Tumor-free [2] was 0 survivors/total and the Optimal dosage [3] was 135 mg kg-1 dose-1 day-1.

With `CC(C)Oc1nc(C(Cl)(Cl)Cl)c(Cl)c(OC(C)C)c1Cl` the T-C [1] was -0.7 days, the Tumor-free [2] was 0 survivors/total and the Optimal dosage [3] was 135 mg kg-1 dose-1 day-1.

For `CCOc1c(Cl)c(OC)nc(C(Cl)(Cl)Cl)c1Cl`, the T-C [1] was >42.7 days, the Tumor-free [2] was 5 survivors/total and the Optimal dosage [3] was 90 mg kg-1 dose-1 day-1.
